A selection: hits, their analogues and other compounds. The true share with any hit is near 2.2%.
ABHD5-PLIN5 inh = ABHD5-PLIN5 protein interaction inhibition; Split G. princeps luciferase complementation, luminescence, 4 h; inhibition, % at 4 µM; 360,000 tested, 0.78% active;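 active = inhibition above the mean inhibition across every tested compound plus 3 SD, cut at about 22% in these data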;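 also: 0% = DMSO only wells and the 100% control is not disclosed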
PfGluPho inh = PfG6PD (Plasmodium falciparum) enzyme inhibition | PfGluPho enzyme, NADPH resazurin-diaphorase fluorescence | inhibition, % at 20 µM | 350,000 tested, 0.78% active;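 active = inhibition reaching at least a set limit at 20 µM in the primary screen, cut at about 59% in these data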;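 also: 0% = DMSO wells with substrate and 100% = DMSO wells lacking glucose-6-phosphate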
HKDC1 inh = blocks human hexokinase HKDC1 activity | recombinant HKDC1, G6PDH/diaphorase resazurin coupled fluorescence | inhibition, % at 20 µM | 340,000 tested, 0.16% active | AID 493160;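 active = inhibition above about 35% when tested at 20 µM, limit read from the data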;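 also: plate controls were DMSO wells with enzyme for no effect and DMSO wells lacking enzyme for full effect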
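Test system: recombinant HKDC1 (HK5) hexokinase enzyme, produced in-house / Doses: 20 µM test compound, 1% DMSO / Timing: 90 min, room temperature / Detection: G6PDH/diaphorase-coupled fluorescence, 1 mM NADP, 100 µM resazurin, 525/613 nm / Control set: DMSO wells with and without enzyme mix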
Granule exo inh = blocks lytic granule exocytosis | TALL-104 LAMP-1 surface exposure, flow cytometry; cells stimulated with thapsigargin and PMA | inhibition, % at 10 µM | 360,000 tested, 0.66% active;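 active = inhibition above about 55%, limit read from the data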
ABHD5-PLIN5 conf = ABHD5-PLIN5 interaction inhibition, confirmed | shares compounds with ABHD5-PLIN5 inh | biochemical ABHD5-PLIN5 interaction, luminescence | inhibition, % at 4 µM | 2,200 tested, 67% active; in the data active = inhibition above about 23%;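 also: 0% = DMSO vehicle wells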
HNF4 split-luc = HNF4 split-luciferase signal hit, counter-screen | 2,200 tested, 77% active | AID 651674 | shares compounds with ABHD5-PLIN5 inh | inhibition, % at 4 µM | HNF4 dimerization, luminescence, biochemical;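 active = mean inhibition across replicate wells exceeding the computed hit threshold, cut at about 13% in these data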;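 also: light from luciferase halves that rejoin when HNF4 fusion proteins dimerize; 0% = DMSO only wells and the 100% control is not given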
Target sequence (P41235 whole entry, looked up, the tested form may be a part): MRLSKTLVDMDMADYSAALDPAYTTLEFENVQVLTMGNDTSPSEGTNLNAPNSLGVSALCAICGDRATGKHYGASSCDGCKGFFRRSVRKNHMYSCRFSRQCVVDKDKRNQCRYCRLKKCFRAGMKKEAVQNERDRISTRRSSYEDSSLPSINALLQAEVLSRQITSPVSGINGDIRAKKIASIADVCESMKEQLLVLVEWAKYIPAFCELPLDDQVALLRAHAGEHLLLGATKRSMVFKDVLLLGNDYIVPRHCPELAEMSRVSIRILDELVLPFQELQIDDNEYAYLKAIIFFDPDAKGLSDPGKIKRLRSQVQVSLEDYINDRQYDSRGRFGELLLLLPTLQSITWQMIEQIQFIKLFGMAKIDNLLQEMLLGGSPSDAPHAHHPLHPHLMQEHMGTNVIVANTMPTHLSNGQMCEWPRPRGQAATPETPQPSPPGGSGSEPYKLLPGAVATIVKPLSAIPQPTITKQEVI
Starred values were filed as active, the others as inactive.

For O=C(Nc1ccccc1C(=O)Nc1nnc(C(F)(F)F)s1)c1ccccc1Cl the results were ABHD5-PLIN5 inh 0.4, PfGluPho inh 14.1, HKDC1 inh 9.2 and Granule exo inh 16.6.
Screening COc1ccc(/C=C2/CCC(CN3CCOCC3)C2=O)cc1 (stereo not given) returned ABHD5-PLIN5 inh 69.0*, PfGluPho inh 75.5*, HKDC1 inh 15.3, Granule exo inh -3.7, ABHD5-PLIN5 conf 100.0* and HNF4 split-luc 107.1*.
`COc1cc(-c2cc(C(=O)Nc3cccc(S(=O)(=O)N(C)C)c3)c3ccccc3n2)cc(OC)c1OC` gave ABHD5-PLIN5 inh -0.7, PfGluPho inh 15.2, HKDC1 inh -0.4 and Granule exo inh 2.2.
CC1(C)CC(=O)C(CS(=O)(=O)c2ccccc2)=C(O)C1 was read as ABHD5-PLIN5 inh 43.9*, PfGluPho inh -6.7, HKDC1 inh 3.2, Granule exo inh 40.0, ABHD5-PLIN5 conf 50.2* and HNF4 split-luc 92.2*.
`O=C(NC(c1ccccc1)c1ccccc1)c1ccc(=O)[nH]n1` gave ABHD5-PLIN5 inh -0.5, PfGluPho inh -22.3, HKDC1 inh -11.5 and Granule exo inh -0.7.
For CCc1nc2ccc(C(=O)NC3CCN(Cc4ccccc4)CC3)cn2c1N(C)Cc1cccs1 the results were ABHD5-PLIN5 inh -1.3 and Granule exo inh 7.5.
COc1nc(=O)n(C2C=CC(=O)O2)cc1F (stereo not given) was read as ABHD5-PLIN5 inh 40.9*, PfGluPho inh -6.5, Granule exo inh -0.9, ABHD5-PLIN5 conf 52.3* and HNF4 split-luc 34.3*.
`O=C1S/C(=C\C=C\c2ccco2)C(=O)N1c1ccc(O)cc1` gave ABHD5-PLIN5 inh 49.2*, PfGluPho inh 26.0, HKDC1 inh -2.9, Granule exo inh -2.6, ABHD5-PLIN5 conf 33.1* and HNF4 split-luc 49.2*.
CCCSc1nc(NCc2ccco2)c2c3c(sc2n1)COC(C)(C)C3 was read as ABHD5-PLIN5 inh 28.2*, PfGluPho inh 11.1, HKDC1 inh 2.2, Granule exo inh 3.5, ABHD5-PLIN5 conf 6.6 and HNF4 split-luc 4.9.
For O=C1OC(c2ccccc2)=N/C1=C\C=C\c1ccco1 the results were ABHD5-PLIN5 inh 38.7*, PfGluPho inh 9.8, HKDC1 inh 5.1, Granule exo inh -1.4, ABHD5-PLIN5 conf 14.9 and HNF4 split-luc 34.6*.
Screening CCOC(=O)Nc1ccc(C(=O)/C=C/c2ccccc2)cc1 returned ABHD5-PLIN5 inh 41.9*, PfGluPho inh 32.2, HKDC1 inh 17.5, Granule exo inh 23.7, ABHD5-PLIN5 conf 60.2* and HNF4 split-luc 44.4*.
For O=C(CCCc1nc2ccccc2s1)NCc1ccccc1F the results were ABHD5-PLIN5 inh 4.5, PfGluPho inh -14.9, HKDC1 inh 12.3 and Granule exo inh -1.8.
`CC(O)CNCCCOc1ccc(Cl)cc1C(C)(C)C` (stereo not given) gave ABHD5-PLIN5 inh 29.3*, PfGluPho inh 40.4, HKDC1 inh -7.6, Granule exo inh 11.4, ABHD5-PLIN5 conf 10.9 and HNF4 split-luc 5.9.
Screening COc1ccc(N(CC(=O)N/N=C(\C)c2ccc(OC)c(OC)c2)S(=O)(=O)c2ccccc2)cc1 returned ABHD5-PLIN5 inh -5.5, PfGluPho inh 7.5, HKDC1 inh -2.7 and Granule exo inh -15.9.
CN1CCC(N(C)C(=O)/C(C#N)=C/c2ccc(OC(F)F)cc2)CC1 was read as ABHD5-PLIN5 inh 1.6, PfGluPho inh 8.1, HKDC1 inh -6.1 and Granule exo inh 8.1.
`CSc1ccc(CCNC(=O)CN2C(=O)CCSc3ccccc32)cc1` gave ABHD5-PLIN5 inh 3.3, PfGluPho inh 9.1, HKDC1 inh -7.2 and Granule exo inh 2.1.
Screening Cc1sc(NC(=O)CN2C(=O)NC3(CCCC3)C2=O)nc1-c1ccc(F)cc1 returned ABHD5-PLIN5 inh -2.9, PfGluPho inh -44.6, HKDC1 inh 8.8 and Granule exo inh -2.2.
Cc1cccc(CNc2ccc(C(CC(N)=O)NC(=O)c3cccc(Br)c3)cc2[N+](=O)[O-])c1 (stereo not given) was read as ABHD5-PLIN5 inh -10.6, PfGluPho inh 8.0, HKDC1 inh -4.2 and Granule exo inh -4.0.
`O=C(c1ccco1)N1CCN(S(=O)(=O)c2ccc(Oc3ccccc3)cc2)CC1` gave ABHD5-PLIN5 inh 49.6*, PfGluPho inh 1.5, HKDC1 inh 5.8, Granule exo inh -3.7, ABHD5-PLIN5 conf 8.3 and HNF4 split-luc 17.6*.
`N#Cc1c(Nc2ccccc2C(F)(F)F)s[nH]c1=O` gave ABHD5-PLIN5 inh 16.0, PfGluPho inh 50.3, HKDC1 inh -3.1 and Granule exo inh 47.8.
Screening COc1ccc(N/N=C(\C#N)C(=N)SCc2ccccc2)cc1 returned ABHD5-PLIN5 inh 39.2*, PfGluPho inh 4.6, HKDC1 inh 15.9, Granule exo inh 3.6, ABHD5-PLIN5 conf 38.5* and HNF4 split-luc 36.6*.
`CC1=CC2C(C(O)CC3(C)C2CC(C)C32OCOC23COCO3)C2(C)C/C(=C\O)C(=O)C=C12` (stereo not given) gave ABHD5-PLIN5 inh 32.3*, PfGluPho inh -8.6, HKDC1 inh 4.2, Granule exo inh 72.2*, ABHD5-PLIN5 conf 42.2* and HNF4 split-luc 8.6.
CCc1ccc(-c2cc3c(=O)n(CC(=O)NCCCN4CCC(Cc5ccccc5)CC4)nc(C)n3n2)cc1 was read as ABHD5-PLIN5 inh 10.2, PfGluPho inh -10.7, HKDC1 inh -3.7 and Granule exo inh 55.2.
For COC(=O)c1ccc2nc(-c3ccco3)c(Cc3ccccc3)n2c1 the results were ABHD5-PLIN5 inh 67.4*, Granule exo inh 24.9, ABHD5-PLIN5 conf 56.8* and HNF4 split-luc 83.1*.
`COc1ccc(N(C(=O)/C=C/c2ccccc2)C2=CC3CCC(C2)N3C)cc1` (stereo not given) gave ABHD5-PLIN5 inh 9.2, PfGluPho inh -8.1, HKDC1 inh 0.4 and Granule exo inh 2.9.
For CCN1/C(=C/C=C/c2oc3ccc(-c4ccccc4)cc3[n+]2CC)Oc2ccc(-c3ccccc3)cc21 the results were ABHD5-PLIN5 inh 37.1*, PfGluPho inh 43.2, HKDC1 inh 30.0, Granule exo inh 28.6, ABHD5-PLIN5 conf 92.1* and HNF4 split-luc 59.9*.
Screening COc1cccc(C2=NC(C)(C)NC(c3ccccc3O)C2)c1 (stereo not given) returned ABHD5-PLIN5 inh 56.9*, PfGluPho inh 8.5, HKDC1 inh 0.9, Granule exo inh -0.7, ABHD5-PLIN5 conf 73.2* and HNF4 split-luc 72.1*.
O=C(Nc1nnc([C@H]2C[C@H](O)[C@@H](CO)O2)s1)NC1CCCCC1 was read as ABHD5-PLIN5 inh -6.0 and Granule exo inh 1.9.
`Cc1ccc(O)c(C(=O)C=Cc2ccccc2)c1` gave ABHD5-PLIN5 inh 41.0*, PfGluPho inh 11.3, HKDC1 inh 19.0, Granule exo inh 13.3, ABHD5-PLIN5 conf 87.9* and HNF4 split-luc 55.4*.
`O=C1S/C(=C\C=C\c2ccco2)C(=O)N1c1ccccc1` gave ABHD5-PLIN5 inh 37.1*, PfGluPho inh 34.7, HKDC1 inh 5.2, Granule exo inh 4.4, ABHD5-PLIN5 conf 28.2* and HNF4 split-luc 36.3*.
Screening CCCCNC(=O)c1ccc2nc(-c3ccco3)c(-c3ccco3)nc2c1 returned ABHD5-PLIN5 inh 13.5, PfGluPho inh 43.8, HKDC1 inh 19.0 and Granule exo inh -0.5.
